Screening results: PubChem, several laboratories
Hits are enriched below; roughly 3% of the tested compounds scored in any of these assays.
SENP1 inh: blocks the human SENP1 SUMO protease catalytic domain; Q9P0U3; recombinant SENP1 catalytic domain, CyPet-SUMO1-YPet FRET cleavage; inhibition, % at 10 µM; 0.21% of 360,000 active; AID 624204;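 active means inhibition at least 30% at 10 µM, raw YFP signal under a set limit, fluorescence ratio 0.5 to 1.5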;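 further: 0% = enzyme with DMSO and 100% = no enzyme wells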
Target sequence (Q9P0U3 419-644 limits assumed): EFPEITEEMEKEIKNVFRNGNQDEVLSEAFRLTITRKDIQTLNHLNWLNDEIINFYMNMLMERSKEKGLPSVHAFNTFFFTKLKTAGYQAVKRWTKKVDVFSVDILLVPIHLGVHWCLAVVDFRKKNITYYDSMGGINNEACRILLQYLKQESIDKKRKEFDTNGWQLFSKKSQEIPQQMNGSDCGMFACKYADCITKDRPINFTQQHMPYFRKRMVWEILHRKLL
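System: Recombinant human SENP1 catalytic domain, His6-tagged | Incubation: Enzyme reaction for 50 min at room temperature, dark | Medium: Tris pH 8 with BME, BSA, NP40 and catalase | Also added: 25 nM SUMO1 FRET substrate | Compound: 10 µM single point, 0.5% DMSO | Measured by: FRET fluorescence in CFP and YFP emission channels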
H9c2 protect: protects H9c2 cardiomyocytes from peroxide injury. H2O2 injury protection, ATPLite, 2 h. protection from H2O2 cell death, % at 20 µM. 0.63% of 360,000 active. AID 588492;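 active means compounds giving at least 50% protection of heart cells from peroxide-induced death in the single-dose screen, raw or plate-pattern-corrected value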;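 further: 0% = DMSO wells with peroxide and 100% = DMSO wells without peroxide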
Exocytosis inh: blocks lytic granule exocytosis; TALL-104 LAMP-1 surface exposure, flow cytometry; cells stimulated with thapsigargin and PMA; inhibition, % at 10 µM; 0.66% of 360,000 active;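 active means inhibition above about 55%, limit read from the data; inconclusive means no clear call, values can overlap the other calls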
Pemphigus Ab inh: inhibitors of pemphigus antibody binding to human desmoglein-3. binding (percent of control), % at 10 µM. DSG3-coupled beads, scFv-anti-DSG3-GFP binding, flow cytometry; active compounds read low. P32926. 0.48% of 310,000 active. AID 588358;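 active means binding more than 3 SD below its plate's average and above zero; inconclusive means below that plate limit but binding exactly zero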;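 further: hits lower antibody fragment binding to DSG3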
HNF4A DNA FP: change in binding of human HNF4 alpha to DNA; P41235; HNF4a-FITC DNA binding, fluorescence polarization, 1 h; activity change, % at 10 µM; 0.3% of 360,000 active; in the data active means activity change above about 30%, passing the limit was not always enough
Myeloid diff 2: myeloid differentiation induction; ER-HoxA9 myeloid progenitors, lysozyme-GFP differentiation, flow cytometry; calls only at 10 µM; 1% of 360,000 active;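 active means normalized GFP-positive differentiation at or above the plate's own cutoff, the solvent-only control mean plus 3 SD; inconclusive means no clear call, values can overlap the other calls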;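 further: cells exposed to compound for four days before flow analysis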
Active calls of the source: *; i = inactive; ? = inconclusive; / = not tested or not shown; + = active, no number.

SMILES	SENP1 inh	H9c2 protect	Exocytosis inh	Pemphigus Ab inh	HNF4A DNA FP	Myeloid diff 2
CCc1nnc(NC(=O)/C=C/c2ccco2)s1	4.5	10.8	-1.8	98.8	1.1	i
CCOC(=O)C1(Cc2cccc(Cl)c2)CCCN(C(=O)CCSC)C1 (centres undefined)	0.7	3.6	20.8	103.1	0.6	i
Cc1ccc(CS(=O)(=O)c2ccc(C(=O)N3CCN(c4ccccn4)CC3)cc2[N+](=O)[O-])cc1	1.3	8.5	0.5	120.1	0.4	+
CC1=C(C(=O)Nc2ccc(C(=O)NCCCN3CCCCC3C)cc2)SCCO1 (centres undefined)	-9.3	0.3	1.4	122.0	-1.6	i
CCOc1ccc(/C=C2\CCC(C3CCCC3)C2=O)cc1OC (centres undefined)	3.0	-6.1	-5.5	94.2	3.4	i
COc1ccc2cc(C(=O)COC(=O)COc3ccc4c(C)cc(=O)oc4c3)ccc2c1	-4.8	34.7	-1.1	69.2*	2.6	i
CC(C)(C)n1nc2c(c1NC(=O)c1cc3ccccc3o1)CS(=O)(=O)C2	-0.4	-5.1	-2.7	107.2	0.3	i
O=c1sc(N2CCN(c3ccc(F)cc3)CC2)nc2ccsc12	-0.5	-7.5	9.2	78.6*	3.7	i
Cc1cc(NC(=O)COC(=O)C2=NN(c3ccccc3)C(=O)CC2)c([N+](=O)[O-])cc1C	0.0	1.5	6.3	?	1.0	i
Cc1ccc([N+](=O)[O-])cc1NC(=S)NC(=O)C(C)(C)C	0.8	-6.3	2.7	104.7	-2.9	i
CCOC(=O)c1sc2nc(CC(=O)OC)nc(NCc3ccco3)c2c1C	4.9	7.7	0.4	103.7	15.0	+
CC1=NNC(=O)/C1=C\c1cn(-c2ccccc2)nc1-c1ccc(F)cc1	-0.4	-21.2	65.5*	117.5	1.4	/
Fc1ccc(N2CCN(C3=Nc4cccc5cccc3c45)CC2)cc1	89.6*	2.9	21.9	101.9	14.8	i
COc1ccc(NC(=S)N(CCCN2CCC(C)CC2)Cc2cccs2)cc1Cl	-1.6	-4.9	11.9	/	0.1	i
Cn1nc(-c2ccc(Cl)cc2)c2cc(C(=O)N3CCN(c4ccccc4)CC3)sc21	0.9	-1.1	7.8	104.7	-4.0	i
COc1cccc(C(=O)Nc2ccc(-c3nc4ccccc4o3)c(O)c2)c1	-2.1	1.5	2.6	114.3	-1.9	i
CCOC(=O)C1=C(C)N=c2s/c(=C\c3cccn3C)c(=O)n2C1c1cccc(OC)c1OC (centres undefined)	-24.4	20.1	14.1	107.4	84.5*	+
NC(=O)c1cccc(Nc2nc(C(N)COCc3ccccc3)cs2)n1 (centres undefined)	-1.2	88.0*	0.2	/	0.8	i
Cc1nn(-c2ccccc2)c(N2CCCC2)c1/C=N/n1cnc2scc(-c3ccccc3)c2c1=O	2.2	61.5*	40.4	105.3	-0.8	i
Cc1ccc(-c2nn3c(-c4ccco4)nnc3c3ccccc23)cc1S(=O)(=O)NCC1CCCO1 (centres undefined)	0.3	54.7*	0.1	93.9	-0.1	i
CC1(C)N=C(N)N=C(N)N1c1ccc(OCC(=O)N2CCOCC2)cc1	2.4	4.2	-1.0	99.8	2.0	i
O=C(NNC(=O)c1csc(N2CCOCC2)n1)c1ccc(=O)[nH]c1	3.1	6.5	3.1	104.5	-23.9	i
CCc1c(O)nc(SCC(=O)Nc2ccc(Cl)cc2)n(-c2ccccc2)c1=O	-1.5	13.7	4.6	106.7	9.0	i
COc1ccc(-c2cc(-c3nnc(COC(=O)C4CC4C)o3)c3ccccc3n2)cc1OC (centres undefined)	-29.9	85.1*	1.4	79.5	1.3	i
O=C(COC(=O)c1cccc2ccccc12)Nc1ncc(C(F)(F)F)cc1Cl	2.6	-0.5	1.8	/	2.4	+
SMILES	SENP1 inh	H9c2 protect	Exocytosis inh	Pemphigus Ab inh	HNF4A DNA FP	Myeloid diff 2
COc1ccc(O)c(/C=N/N2CCCCC2)c1	1.3	-8.3	-8.2	100.8	2.8	i
CCOC(=O)c1c(SCCN2CCCC2)n(-c2ccccc2)c(=S)n(-c2ccccc2)c1=O	1.1	-18.5	73.0*	/	-4.5	?
COc1ccc(C(=O)c2[nH]c(N)c(C(=O)NCCc3c[nH]c4ccccc34)c2-c2ccccc2Br)cc1	-13.4	/	14.2	/	3.0	i
N#C/C(=C\c1ccc(O)c([N+](=O)[O-])c1)c1nc2ccccc2s1	32.2*	-30.2	4.1	95.7	21.0	i
COc1cc(OC)c(N(C)S(=O)(=O)c2cccc(C(=O)Nc3nccs3)c2)cc1Cl	2.8	18.9	-2.4	130.1	-1.0	i
CCOc1ccc(NC(=O)CCC(=O)NNC(=O)COc2ccc(C)cc2)cc1	2.5	-3.0	14.9	83.8*	0.6	i
COc1ccc(NC(=O)N2CCN(C(=O)C(Cc3ccc(F)cc3)NC(C)=O)CC2)cc1 (centres undefined)	2.2	-0.1	-1.4	101.6	0.6	i
CCCCn1c(N)c(N(CCOC)C(=O)c2cc(-c3ccccc3Cl)nc3ccccc23)c(=O)[nH]c1=O	-31.3	5.0	1.7	107.4	-2.5	i
COc1ccc(CN2CCNC(=O)C2CC(=O)N(C)Cc2ccon2)c(F)c1 (centres undefined)	-8.3	-1.9	-8.3	93.0	-1.0	i
CCCCCc1ccc(-c2ccc(/C=C/C(N)=O)cc2)nc1	-4.3	0.0	1.2	100.4	2.9	+
C#CCOCCOCCOCCNc1nc(N2CCOCC2)nc(N2CCN(C(=O)CCCCCCCCCCNC(=O)[C@@H]([C@H](C)CC)n3cc(CCCCCN)nn3)CC2)n1	1.7	26.9	-8.4	99.9	1.3	+
Cc1ccc(/C=C/c2ccc(N(C)C)cc2)[n+](C)c1	86.7	-19.4	-8.8	242.5	89.1*	?
CCS(=O)(=O)c1nc(S(=O)(=O)c2ccc(Cl)cc2)c(N2CCC(C(N)=O)CC2)s1	1.0	8.2	9.7	?	-0.4	i
CC(OC(=O)CCc1nc2ccccc2c(=O)[nH]1)C(=O)NC1CCCC1 (centres undefined)	0.8	54.9*	-5.2	105.8	1.5	i
CCCCNC(=O)c1cc(-c2ccccc2)sc1N	-9.8	/	-4.0	/	14.8	i
O=C(NCc1cccs1)c1csc([C@@H]2O[C@H](CO)[C@H](O)[C@H](O)[C@H]2O)n1	3.5	2.0	-1.6	/	4.4	i
CCOc1ccc2[nH]c(=O)c(CN(Cc3nnnn3Cc3ccco3)C3CCCCC3)cc2c1	-6.1	58.6*	-2.1	?	-10.2	i
Cc1ccc2cc(CCNC(=O)CCCc3ccccc3)c(=O)[nH]c2c1C	-4.3	-1.5	33.6	107.5	0.3	i
O=C(O)c1ccc(/C=C/c2ccc3cccc(O)c3n2)cc1	1.4	6.7	-2.7	108.0	-6.1	i
